From ChEMBL document CHEMBL1127326, “Antitumor agents. 148. Synthesis and biological evaluation of novel 4 beta-amino derivatives of etoposide with better pharmacological profiles” (1994) come the findings set out here.

Test [1] concerns Tumor Cell line. The test is described as follows: Drug molar concentration required to inhibit 50% of human tumor cell growth. The format is functional. Put shortly: (§1)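 NCI panel of 54 human tumor lines from eight cancer types, mostly seeded at 20 000 cells/well. Cells were preincubated 24 h without drug, then exposed to five 10-fold dilutions for 48 h, fixed and stained with sulforhodamine B, and read spectrophotometrically. Versus control, GI50 (50% growth inhibition), TGI (0% growth) and LC50 (−50% growth) were calculated; mean graph midpoints average all lines.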

Test [2] relates to KB. The test can be described thus: Inhibitory dose value is the concentration which affords 50% reduction in the number of KB ATCC cells. The class given is functional. The note with it: Homo sapiens, read-out: ID50 (the source's name). Put shortly: (§2)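 KB cells (parental ATCC line and resistant variants) exposed to drug at five concentrations […] for 3 days. ID50 is the concentration giving 50% reduction in cell number, derived from the degree of inhibition at the five concentrations.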

For test [3], the system named is KB. The test is described as follows: 50% reduction in the number of KB V20C resistant variant. The class given is functional, Homo sapiens. The settings on record: read-out: ID50 (the source's name). In short, it runs like this:
as §2

In test [4] the test system is KB. The test is described as follows: 50% reduction in the number of KB 7D (topoisomerase II, aMDR) resistant variant. The format is functional, Homo sapiens. The settings on record: read-out: ID50 (the source's name). In short, it runs like this:
as §2

The subject of test [5] is Tumor Cell line. The test can be described thus: Drug concentration required to inhibit total cell growth. The format is functional, Homo sapiens. The note with it: read-out: Log TGI (converted). Put shortly: as §1
Test [6] deals with KB. The test can be described thus: Cytotoxicity against KB cells after a 3 day incubation. The class given is functional, Homo sapiens. The settings on record: read-out: ID50 (the source's name). In short, it runs like this:
as §2

Test [7] concerns Tumor Cell line. The test can be described thus: LC 50 is the concentration required to cause 50% cell death. The settings on record: Homo sapiens, read-out: Log LC50 (the source's name) (converted). The format is functional. Put shortly:
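NCI in vitro panel of 54 human tumor cell lines from eight cancer types, mostly seeded at 20 000 cells/well and preincubated 24 h without drug. Five 10-fold dilutions were then added for a further 48 h. Cells were fixed in situ and stained with sulforhodamine B, and bound dye was read spectrophotometrically. LC50 (−50% growth versus control) was taken from five-point dose-response curves and reported as the log10 mean-graph midpoint across lines.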

Each structure is given as a SMILES string.

In test [1], `COc1cc([C@@H]2c3cc4c(cc3[C@@H](NC3CCN(Cc5ccccc5)CC3)[C@H]3COC(=O)[C@H]23)OCO4)cc(OC)c1O` gave a concentration for 50% growth inhibition (GI50) of 174 nM. The IC50 in test [2] turned out to be 27 nM; in test [3] it was 26 nM; in test [4], 50 nM; in test [6], 27 nM. In addition, in test [5], the TGI is 1480 nM.

`COc1cc([C@@H]2c3cc4c(cc3[C@@H](NCCCN(C)C)[C@H]3COC(=O)[C@H]23)OCO4)cc(OC)c1O` gave a GI50 in test [1] of 331 nM. Moreover, the CC50 in test [7] is 12600 nM. Besides, the IC50 in test [4] (Homo sapiens, KB) was 660 nM. In addition, in test [5], the total growth inhibition concentration (TGI) was 2190 nM.

For orientation: GI50 means the concentration that inhibits growth by half. Low readings indicate more potent growth inhibition, high ones less potent growth inhibition. As usually defined, the TGI is the concentration at which net growth stops.
